Article PMC8100350 (International Journal for Parasitology: Drugs and Drug …, 2021)
Where two headings read alike, the source gives them in different places.

How the values were obtained:
Assay type in all cases: cell-based
P. falciparum 3D7 = experiment: [3H]-hypoxanthine incorporation growth inhibition assay, P. falciparum 3D7; conditions: for IC50: mean ± SD
P. falciparum Dd2 = tested on: P. falciparum Dd2
Summary of the method: (§1)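 Sorbitol-synchronised ring stages in O+ erythrocytes, run as 48 h (1% parasitaemia, 1% haematocrit, label at start), 72 h (0.25%, 2.5%, label ~48 h) or 96 h (0.1%, 2%, medium change plus label ~72 h). Read-out was [3H]-hypoxanthine incorporation by scintillation. IC50 by log-linear interpolation against 0.5% DMSO; triplicate wells, ≥2 independent assays. RI = resistant-line IC50/3D7 IC50. Controls: chloroquine (Dd2), atovaquone (C2B), cycloguanil (FCR3).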

[1] = tested on: Neonatal foreskin fibroblast (NFF) cells; experiment: Human cell cytotoxicity assay, NFF; conditions: read-out: NFF IC50
Summary of the method: (§2)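 NFF and HEK293 cells were grown in RPMI 1640 with 10% FCS and 1% streptomycin at 37 °C and 5% CO2. Exposure was 72 h. Growth inhibition was taken against matched DMSO controls. IC50 came from log-linear interpolation, as the mean ± SD of three independent experiments, each in triplicate.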

[2] = tested on: human embryonic kidney (Hek293) cells; experiment: Human cell cytotoxicity assay, HEK293; conditions: HEK293, read-out: HEK293 IC50
Summary of the method: as §2

[3] = tested on: P. falciparum 3D7 parasites; experiment: Isopentenyl pyrophosphate; conditions: for rescue of growth inhibitory activity by IPP supplementation: 96 h assay, 200 μM IPP; for IC50: Plasmodium falciparum, 3D7, 96 h
Summary of the method: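 3D7 ring stages, sorbitol-synchronised, in O+ erythrocytes (0.1% parasitaemia, 2% haematocrit). Two identical 96 h assays ran in parallel, one with and one without 200 μM IPP. At ~72 h medium was replaced with fresh medium containing [3H]-hypoxanthine, incubated 24 h more, frozen, harvested and counted. Clindamycin was the positive control. IC50 by log-linear interpolation; triplicate wells, ≥3 independent experiments; unpaired t-test.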

P. falciparum C2B = conditions: 48 h, 72 h and 96 h assays (all time points)
Summary of the method: as §1

[4] = Plasmodium falciparum, 3D7, 48 h, read-out: P. falciparum 3D7 IC50, 48 h, 48 h assay (fast action)
[5] = Plasmodium falciparum, 3D7, 72 h, read-out: P. falciparum 3D7 IC50, 72 h, 72 h assay
[6] = Plasmodium falciparum, 3D7, 96 h, read-out: P. falciparum 3D7 IC50, 96 h, 96 h assay (slow action)

IC50 ([3]; read-out: P. falciparum 3D7 IC50, +IPP) [µM] | IC50 ([3]; read-out: P. falciparum 3D7 IC50, -IPP) [µM] | Structure (SMILES) | PfSI, Selectivity Index (mammalian cell IC50/P. falciparum IC50) (P. falciparum 3D7; NFF or HEK293 IC50 / P. falciparum 3D7 72 h IC50) | IC50 (P. falciparum 3D7; [4]) [µM] | IC50 (P. falciparum 3D7; [5]) [µM] | IC50 (P. falciparum 3D7; [6]) [µM] | RI (Dd2 IC50/3D7 IC50), 48h (P. falciparum Dd2; 48 h assay) | RI (Dd2 IC50/3D7 IC50), 72h (P. falciparum Dd2; 72 h assay) | RI (Dd2 IC50/3D7 IC50), 96h (P. falciparum Dd2; 96 h assay) | IC50 [1] [µM] | IC50 [2] [µM] | rescue of growth inhibitory activity by IPP supplementation [3] | fold less active than himbeline (P. falciparum 3D7; 96 h assays, 3D7) | IC50 (P. falciparum 3D7; read-out: P. falciparum 3D7 IC50, 96 h, 96 h assay (slow action)) [µM] | Resistance Index (RI), C2B versus 3D7, text summary (P. falciparum C2B)
– | – | CCN(CC)CCCC(C)Nc1ccnc2cc(Cl)ccc12 (stereo not shown) [Chloroquine] | 4555–5896 | 0.008 ± 0.002 | 0.006 ± 0.004 | 0.004 ± 0.002 | 3 | 3 | 7 | 35.4 ± 3.6 | 27.3 ± 13.3 | not rescued | – | – | –
– | – | CCOC(=O)N[C@@H]1CC[C@@H]2[C@@H](C1)C[C@H]1C(=O)O[C@H](C)[C@H]1[C@H]2/C=C/c1ccc(-c2cccc(F)c2)cn1 [Vorapaxar] | – | 11.2 ± 3 | 3.93 ± 1.07 | 3.5 | – | – | – | – | – | – | ~ 6 fold | 3.52 ± 0.25 | –
– | – | O=C1C(O)=C([C@H]2CC[C@H](c3ccc(Cl)cc3)CC2)C(=O)c2ccccc21 [ATQ, atovaquone] | – | – | – | – | – | – | – | – | – | – | – | – | > 2000
> 0.5 | 0.004 ± 0.001 | CCC[C@@H]1C[C@@H](C(=O)N[C@@H]([C@H]2O[C@H](SC)[C@H](O)[C@@H](O)[C@H]2O)[C@H](C)Cl)N(C)C1 [Clindamycin, clindamycin] | – | > 50 | 0.009 ± 0.002 | 0.005 ± 0.002 | – | – | – | – | – | rescued | – | – | –
